Test results reported in ChEMBL document CHEMBL3853331, “Preparation, Antiepileptic Activity, and Cardiovascular Safety of Dihydropyrazoles as Brain-Penetrant T-Type Calcium Channel Blockers” (J Med Chem, 2016).

How the values were obtained:
[1] = molecular target: T1, Voltage-dependent T-type calcium channel subunit alpha-1I (Homo sapiens, UniProt Q9P0X4); experiment: Inhibition of T-type calcium channel Cav3.3 (unknown origin) expressed in HEK293 cells assessed as calcium influx by Fluo-4-AM dye-based FLIPR assay; format: cell-based
Procedure, shortened: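 HEK293 cells stably expressing the channel, seeded overnight and loaded 1 h at 37°C with 3 µM Fluo-4-AM. Compounds given as a 3-fold dilution series from 10 µM to 0.05 nM and incubated 3 min. For T-type channels, dilutions in TEAC buffer and stimulation with 10 mM final CaCl2. For Cav1.2, dilutions in assay buffer and stimulation with 20 mM final KCl. IC50 from area under the fluorescence trace against vehicle; mean of at least two experiments.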

Rattus norvegicus [2] = experiment: Anticonvulsant activity in WAG/Rij rat model of generalized nonconvulsive absence-like epilepsy assessed as decrease in number of spontaneous seizures at 100 mg/kg, po administered as single dose at beginning of nocturnal active phase measured over 12 hrs by radiotelometry relative to vehicle control
[3] = Plasma concentration in Wistar rat at 10 mg/kg, po measured after 3 hrs; format: ADME, organism-based
Rattus norvegicus [4] = experiment: Cardiovascular toxicity in spontaneously hypertensive rat assessed as reduction in heart rate at 100 mg/kg, po; format: organism-based; conditions: in vivo
Procedure, shortened: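 Conscious, freely moving male spontaneously hypertensive rats with telemetry recording MAP, HR and ECG. Single oral dose (5 ml/kg) given as a suspension in 0.5% w/v methylcellulose in water, in the morning during the sleep phase. Vehicle controls run in parallel, n = 8 per group.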

[5] = molecular target: T1, Voltage-dependent T-type calcium channel subunit alpha-1I; experiment: Inhibition of human T-type calcium channel Cav3.3 expressed in CHO cells assessed as inhibition of calcium tail current at -60 mV holding potential measured after 150 secs by QPatch assay; format: cell-based
Procedure, shortened: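 CHO cells stably expressing human Cav3.1, Cav3.2 or Cav3.3, automated QPatch recording. 3-ms depolarization to +20 mV from a holding potential of -90 or -60 mV. Ca2+ tail current measured at -60 mV. Cs-glutamate internal and TEA-Cl external solution with 5 mM Ca2+. Effect read 150 s after application.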

[6] = Volume of distribution at steady state in Wistar rat plasma at 0.2 mg/kg, iv administered 2 hrs after aminobenzotriazol-treatment; format: ADME, organism-based; conditions: read-out: Vdss
Procedure, shortened: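 Rats dosed orally with the CYP inhibitor aminobenzotriazol 2 h before the iv dose of 0.2 mg/kg. Oral dose was 2 mg/kg.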

T1 sequence (Q9P0X4 whole entry): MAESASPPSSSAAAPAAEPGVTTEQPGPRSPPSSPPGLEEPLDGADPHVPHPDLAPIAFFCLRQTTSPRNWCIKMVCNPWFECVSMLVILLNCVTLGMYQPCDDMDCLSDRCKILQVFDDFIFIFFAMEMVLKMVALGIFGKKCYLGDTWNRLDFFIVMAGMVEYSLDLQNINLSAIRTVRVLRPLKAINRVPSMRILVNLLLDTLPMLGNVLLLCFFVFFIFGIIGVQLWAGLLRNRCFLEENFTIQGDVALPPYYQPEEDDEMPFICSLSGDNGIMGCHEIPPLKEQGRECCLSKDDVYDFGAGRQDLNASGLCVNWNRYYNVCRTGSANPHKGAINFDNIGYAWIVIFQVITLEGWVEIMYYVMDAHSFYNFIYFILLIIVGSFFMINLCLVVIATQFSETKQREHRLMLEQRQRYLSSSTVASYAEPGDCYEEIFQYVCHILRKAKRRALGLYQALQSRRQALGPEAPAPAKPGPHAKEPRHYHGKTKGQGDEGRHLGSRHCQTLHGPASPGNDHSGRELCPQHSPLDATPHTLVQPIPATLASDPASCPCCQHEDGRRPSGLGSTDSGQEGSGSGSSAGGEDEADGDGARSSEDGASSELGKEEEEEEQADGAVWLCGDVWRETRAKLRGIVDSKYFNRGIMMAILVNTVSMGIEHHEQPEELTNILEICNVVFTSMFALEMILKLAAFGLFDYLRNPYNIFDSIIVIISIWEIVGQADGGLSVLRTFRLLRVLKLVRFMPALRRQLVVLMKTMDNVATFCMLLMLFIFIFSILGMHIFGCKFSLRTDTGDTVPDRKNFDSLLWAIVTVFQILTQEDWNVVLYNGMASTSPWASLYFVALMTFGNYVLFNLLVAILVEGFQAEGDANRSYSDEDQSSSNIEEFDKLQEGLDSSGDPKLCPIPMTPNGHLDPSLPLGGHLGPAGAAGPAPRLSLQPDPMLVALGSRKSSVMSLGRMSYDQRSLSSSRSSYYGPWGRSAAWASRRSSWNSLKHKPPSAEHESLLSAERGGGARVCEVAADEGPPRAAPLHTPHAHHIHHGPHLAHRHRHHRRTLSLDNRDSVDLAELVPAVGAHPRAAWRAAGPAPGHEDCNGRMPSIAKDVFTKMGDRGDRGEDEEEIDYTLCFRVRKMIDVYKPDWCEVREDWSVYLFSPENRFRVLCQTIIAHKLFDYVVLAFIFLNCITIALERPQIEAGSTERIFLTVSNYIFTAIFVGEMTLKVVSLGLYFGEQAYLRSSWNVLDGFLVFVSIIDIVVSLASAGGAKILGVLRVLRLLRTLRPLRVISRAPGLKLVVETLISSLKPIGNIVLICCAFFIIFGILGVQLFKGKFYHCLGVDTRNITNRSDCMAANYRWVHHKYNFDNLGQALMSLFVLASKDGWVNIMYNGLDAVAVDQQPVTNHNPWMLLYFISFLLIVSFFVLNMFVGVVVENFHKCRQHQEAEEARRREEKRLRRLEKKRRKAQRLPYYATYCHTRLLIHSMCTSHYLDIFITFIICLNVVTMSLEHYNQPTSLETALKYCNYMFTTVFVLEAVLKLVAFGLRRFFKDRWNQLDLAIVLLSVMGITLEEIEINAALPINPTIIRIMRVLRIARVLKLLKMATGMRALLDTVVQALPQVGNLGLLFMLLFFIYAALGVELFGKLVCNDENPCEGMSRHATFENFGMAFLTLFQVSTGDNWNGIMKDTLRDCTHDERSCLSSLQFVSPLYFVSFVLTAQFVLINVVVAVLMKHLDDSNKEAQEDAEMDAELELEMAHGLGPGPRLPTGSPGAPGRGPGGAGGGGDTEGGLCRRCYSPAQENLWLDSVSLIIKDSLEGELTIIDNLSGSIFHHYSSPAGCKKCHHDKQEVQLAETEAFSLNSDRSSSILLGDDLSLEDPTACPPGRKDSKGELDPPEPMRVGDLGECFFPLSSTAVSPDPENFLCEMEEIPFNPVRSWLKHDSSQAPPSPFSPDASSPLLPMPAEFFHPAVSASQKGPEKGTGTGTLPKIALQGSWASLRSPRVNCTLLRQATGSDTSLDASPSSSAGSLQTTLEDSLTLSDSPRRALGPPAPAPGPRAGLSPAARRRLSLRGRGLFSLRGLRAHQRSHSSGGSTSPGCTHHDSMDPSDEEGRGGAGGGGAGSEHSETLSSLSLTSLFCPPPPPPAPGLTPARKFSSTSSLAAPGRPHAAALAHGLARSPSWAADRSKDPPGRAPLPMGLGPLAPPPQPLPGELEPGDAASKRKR

IC50 [1]: 340 nM
concentration at 3 h [3]: 290 nM
IC50 [5]: 2000 nM
Vd [6]: 17 L/kg
Structure (SMILES): O=C(Nc1ccc(F)cc1)N1N=C(c2ccncc2)CC1c1ccc(F)cc1 (stereo unspecified)
inhibition in vivo at 100 mg/kg (Rattus norvegicus [2]): 63.5%
Activity (Rattus norvegicus [4]): Toxic
